From ChEMBL document CHEMBL3596155, “Optimization of rhodanine scaffold for the development of protein-protein interaction inhibitors” (Bioorg Med Chem, 2015)
The source made the active and inactive calls. No cut-off for these calls is given here.

Legend:
[1] = target: Human immunodeficiency virus type 1 integrase (Human immunodeficiency virus 1) (UniProt Q7ZJM1); assay: Inhibition of HIV1 His6-tagged integrase assessed as inhibition of interaction with recombinant flag-tagged LEDGF/p75 at 100 uM incubated for 30 mins prior to substrate addition measured after 1 hr by AlphaScreen assay
Human immunodeficiency virus type 1 integrase (Human immunodeficiency virus 1), sequence (Q7ZJM1 as listed by the source): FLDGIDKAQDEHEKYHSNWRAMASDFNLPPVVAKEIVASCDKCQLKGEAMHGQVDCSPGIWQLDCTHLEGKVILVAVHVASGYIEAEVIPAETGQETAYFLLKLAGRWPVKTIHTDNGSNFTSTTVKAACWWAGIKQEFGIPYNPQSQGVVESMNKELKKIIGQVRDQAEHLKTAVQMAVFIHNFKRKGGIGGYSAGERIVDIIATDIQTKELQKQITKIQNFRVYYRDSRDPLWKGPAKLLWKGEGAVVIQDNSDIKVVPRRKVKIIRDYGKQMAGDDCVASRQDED
In short: (§1)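 AlphaScreen in 25 mM Tris-HCl pH 7.4, 150 mM NaCl, 1 mM MgCl2, 0.01% Tween-20 and 0.1% BSA. His6-integrase (300 nM final) was preincubated with compound for 30 min at 4°C. Flag-LEDGF/p75 (100 nM) was then added for 1 h at 4°C. Ni-chelate acceptor and anti-flag donor beads (20 μg/ml each) followed for 1 h at 30°C, protected from light. Acceptor emission was read.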

[2] = target: Human immunodeficiency virus type 1 integrase (Human immunodeficiency virus 1, UniProt Q7ZJM1); assay: Inhibition of HIV1 His6-tagged integrase assessed as inhibition of interaction with recombinant flag-tagged LEDGF/p75 incubated for 30 mins prior to substrate addition measured after 1 hr by AlphaScreen assay; in short: as §1
Human immunodeficiency virus type 1 integrase, sequence (Q7ZJM1 whole entry): as the sequence (Q7ZJM1 as listed by the source) above

[3] = system: Human immunodeficiency virus; assay: Antiviral activity against HIV 3B infected in human MT4 cells assessed as inhibition of virus-induced cytopathic effect by MTT assay; type: functional, organism-based; conditions: Human immunodeficiency virus 1, 3B
In short: (§2)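 HIV(IIIB) stock titrated on MT-4 cells to set the CCID50. MT-4 cells were infected with 100-300 CCID50 in the presence of five-fold serial compound dilutions. Protection from virus-induced cytopathic effect was read spectrophotometrically as MTT reduction to formazan by viable cells. EC50 is the concentration giving 50% protection. CC50 was determined in parallel on cells.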

[4] = Selectivity index, ratio of CC50 for human MT4 cells to EC50 for HIV 3B; type: toxicity, cell-based; conditions: read-out: Ratio CC50/EC50; in short: as §2

| Compound | inhibition [1] | IC50 [2] [µM] | EC50 [3] [µM] | selectivity ratio [4] |
| --- | --- | --- | --- | --- |
| COc1cc(/C=C2\SC(=S)N(C(C(=O)O)C(C)C)C2=O)ccc1O (stereo not given) | 43% |  |  |  |
| COc1ccc2nc(/C=C3\SC(=S)N(C(C(=O)O)C(C)C)C3=O)ccc2c1 (stereo not given) |  | 15.8 |  |  |
| CC(C)C(C(=O)O)N1C(=O)/C(=C/c2cccc3ccccc23)SC1=S (stereo not given) | 89% | 18.7 |  |  |
| CCOc1cc(/C=C2\SC(=S)N(C(C(=O)O)C(C)C)C2=O)ccc1O (stereo not given) |  | 25 |  |  |
| CCC(C(=O)O)N1C(=O)/C(=C/c2ccc(OC)cc2)SC1=S (stereo not given) | 54% | > 100 |  |  |
| COc1ccc(/C=C2\SC(=S)N(C(C)C(=O)O)C2=O)cc1 (stereo not given) | 47% |  |  |  |
| COc1ccc(/C=C2\SC(=S)N(CCC(=O)O)C2=O)cc1 | 66% | > 100 | 2.41 | 61 |
| COc1ccc(/C=C2\SC(=S)N(CC(=O)O)C2=O)cc1 | 36% |  |  |  |
| CC(C)C(C(=O)O)N1C(=O)/C(=C/c2ccc(O)cc2)SC1=S (stereo not given) | 77% | 43.7 |  |  |
| CCOc1ccc(/C=C2\SC(=S)N(C(C(=O)O)C(C)C)C2=O)cc1OC (stereo not given) | 28% |  |  |  |

Further lines, with some results ahead:

| inhibition [1] | IC50 [2] [µM] | Compound | EC50 [3] [µM] | selectivity ratio [4] |
| --- | --- | --- | --- | --- |
| inactive |  | COc1ccc(/C=C2\SC(=S)N(C(C(=O)O)C(C)C)C2=O)cc1OC (stereo not given) |  |  |
| 29% |  | COc1ccc(/C=C2\SC(=S)N(C(C)CC(=O)O)C2=O)cc1 (stereo not given) |  |  |
|  | 41.3 | COc1ccc(/C=C2\SC(=S)N(C(C(=O)O)C(C)C)C2=O)cc1 (stereo not given) |  |  |
| 20% |  | CCOc1cc(/C=C2\SC(=S)N(C(C(=O)O)C(C)C)C2=O)ccc1OC (stereo not given) |  |  |
